# Screens (PubChem)
# Only some compounds are listed: those with a hit (about 2% of all), similar ones and a draw of the others.
# MT1-MMP act inh – MT1-MMP (human) activation inhibition; P50281; HT1080 RFP-PRO-GFP cells, GFP/RFP ratio fluorescence, overnight; percent of plate control window, DMSO zero; hit rate 0.061% among 360,000; GFP/RFP ratio change, % at 20 µM; AID 651647;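 active means GFP/RFP ratio change of at least 30% with cell ATP level not reduced by more than half and red fluorescence within 50% of control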
#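 Assay system: HT1080 RFP-PRO-GFP cells | Dosing: 20 µM single dose, 1% DMSO | Incubation: Cells overnight before dosing, compound overnight, 37 °C, 5% CO2 | Evaluation: GFP/RFP fluorescence ratio | Control set: DMSO-only wells and HT1080 RFP-L50D-GFP cell wells as references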
# DAGLB inhibitor – diacylglycerol lipase beta (human) inhibition; HEK293T DAGLB membrane lysate, EnzChek fluorogenic substrate; Q8NCG7; inhibition, % at 5.17 µM; hit rate 0.059% among 340,000; in the data active means inhibition above about 34%;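 further: 0% = enzyme with vehicle and 100% = wells lacking enzyme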
# FGF22 binding – binders of recombinant human FGF22 by thermal shift. activity (Tm shift, normalised), % at 9.99 µM. Q9HCT0. SYPRO orange fluorescence; percent of sucrose octasulfate shift, DMSO zero. hit rate 1.5% among 340,000;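 active means mean Tm shift, scaled 0 neutral to 100 positive control, at about 1.3% or above, every replicate too, limit read from the data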
# VLA-4 inh – inhibition in a human VLA-4 binding assay. P13612. VLA-4 expressing cells, ligand binding flow cytometry. inhibition, % (about 7 µM as worked out from the volumes in the protocol). hit rate 0.2% among 330,000. AID 2557; in the data active means inhibition above about 50%
# ABCB6 inh MLPCN – blocks the human ABCB6 transporter; Q9NP58; K562-ABCB6 porphyrin accumulation, flow cytometry, 1 h; stronger effect = lower value; fluorescence ratio to DMSO, % at 10 µM; hit rate 0.19% among 360,000;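 active means fluorescence ratio to DMSO below 75%, the collection mean minus 3 SD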;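 further: signal is porphyrin accumulated inside mitochondria; 100% equals median channel fluorescence of DMSO control wells; lower ratio means ABCB6 inhibition with less porphyrin fluorescence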
# Granule exo inh – lytic granule exocytosis inhibition. TALL-104 LAMP-1 surface exposure, flow cytometry; cells stimulated with thapsigargin and PMA. inhibition, % at 10 µM. hit rate 0.66% among 360,000;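 active means inhibition above about 55%, limit read from the data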
# Granule exo CP1 – lytic granule exocytosis inhibition; AID 651954; shares compounds with Granule exo inh; TALL-104 cells, LAMP-1 externalization, flow cytometry; stimulated with PMA plus thapsigargin; inhibition, % at 10 µM; hit rate 11% among 1,500; in the data active means inhibition above about 60%;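 further: 0% = stimulated vehicle wells and 100% = unstimulated wells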
# The depositor's hits bear a star; nt = not tested or not shown; ! = not active in a repeat.
SMILES,MT1-MMP act inh,DAGLB inhibitor,FGF22 binding,VLA-4 inh,ABCB6 inh MLPCN,Granule exo inh,Granule exo CP1
C[C@@H]1CN([C@@H](C)CO)C(=O)c2c(c3ccccc3n2C)-c2ccccc2CO[C@H]1CN(C)C(=O)Nc1ccccc1,nt,nt,0,nt,nt,nt,nt
COc1cc(CCCN2C(=O)C(=O)NC[C@@H]2CC2CCCCC2)cc(OC)c1OC,0,-4,0,20,102,-2,nt
Cc1ccc(-c2csc3ncn(-n4c(C)ccc4C)c(=O)c23)o1,-2,-1,nt,-10,98,56*,-14
CC(CC(=O)Nc1ncc([N+](=O)[O-])s1)c1ccccc1 (stereo not given),-5,-1,0,-8,88,59*,-9
O=C(Nc1ccc(Cl)cc1)Nc1ccccc1Sc1ncc([N+](=O)[O-])s1,-5,6,0,-2,99,11,nt
Cc1c(NC(=O)COc2cccc(Br)c2)c(=O)n(-c2ccccc2)n1C,1,-1,0,-6,97,70*,-4
COc1ccc(CCN(C)C(=O)CSc2ncnc3sccc23)cc1OC,2,-1,0,-7,102,77*,-12
COC(=O)c1ccc(OCC(O)CN2CCc3cc(OC)c(OC)cc3C2c2ccccc2)cc1 (stereo not given),-4,-2,0,-3,88,74*,-12
COc1cccc(CN2[C@@H](CO)[C@H](c3ccccc3)C23CN(C(=O)C2CCOCC2)C3)c1,nt,nt,0,nt,nt,nt,nt
COc1ccc(S(=O)(=O)Nc2ccc(O)c3ccccc23)cc1,1,4,nt,0,107,87*,6
Cc1cc(OCCCC(=O)Nc2cccc(-n3cnnn3)c2)ccc1Cl,3,-3,0,-3,98,66*,-12
CCOC(=O)C1=C(N)OC2=C(C(=O)CC(C)(C)C2)C1c1ccc(CC)s1 (stereo not given),0,-5,0,22,96,0,nt
Cc1cccc(Oc2sc(C(=O)c3ccccc3)c(N)c2C#N)c1C,-6,-5,nt,13,91,66*,5
O=C(Nc1nc(-c2ccccc2)cs1)c1ccc2c(=O)n3c(nc2c1)CCCCC3,-7,0,0,-3,85,97*,68*
COc1ccc(S(=O)(=O)N(C)C)cc1NC(=O)CCCSc1ccccc1,0,0,0,6,101,95*,-5
CC(C)c1ccc(NC(=O)c2csnn2)cc1,2,1,0,18,102,-2,nt
C[C@@H]1CN([C@H](C)CO)C(=O)c2cc(NC(=O)c3ccncc3)ccc2O[C@@H]1CN(C)Cc1ccc2c(c1)OCO2,nt,nt,0,nt,nt,nt,nt
Cc1ccc(-c2cc(C(=O)Nc3cccc(S(=O)(=O)N(C)C)c3)c3ccccc3n2)o1,-3,1,0,-8,96,66*,-12
COc1ccc(OC)c(-c2csc(NC(=O)Cc3ccccc3OC)n2)c1,-6,-6,0,3,93,68*,-5
Cc1ccccc1Nc1n[nH]c(=S)s1,-1,1,0,nt,96,9,nt
C[C@H](CO)N1C[C@H](C)[C@@H](CN(C)C(=O)Cc2ccncc2)Oc2ncc(C3=CCCC3)cc2C1=O,nt,nt,0,nt,nt,nt,nt
O=C(N[C@@H]1CC[C@@H](CCNC(=O)C2CC2)O[C@@H]1CO)c1ccccn1,nt,nt,0,nt,nt,nt,nt
O=C(C[C@@H]1C[C@@H]2c3cc(NC(=O)NC4CCCC4)ccc3O[C@@H]2[C@@H](CO)O1)NCc1ccc2c(c1)OCO2,nt,nt,0,nt,nt,nt,nt
Cc1noc(C)c1NC(=O)Nc1ccc2c(c1)C(=O)N([C@H](C)CO)C[C@@H](C)[C@@H](CN(C)C(=O)Nc1ccc3c(c1)OCO3)OCCCC[C@@H](C)O2,nt,nt,0,nt,nt,nt,nt
O=S(=O)(NCC[C@H]1CC[C@@H](NS(=O)(=O)c2cccc(F)c2)[C@@H](CO)O1)c1cccc(F)c1,nt,nt,0,nt,nt,nt,nt
SMILES,MT1-MMP act inh,DAGLB inhibitor,FGF22 binding,VLA-4 inh,ABCB6 inh MLPCN,Granule exo inh,Granule exo CP1
CCC(=O)N1C[C@H]2[C@@H](c3ccccc31)[C@@H](CO)N2Cc1cc(F)ccc1F,nt,nt,0,nt,nt,nt,nt
CN(C(=O)c1cccc(NC(=O)Cc2ccc(NC(=O)C3CCN(C(=O)C4CCC4)CC3)cc2)c1)C1CCCCC1,-4,-1,0,nt,100,58*,-13
COc1ccc2noc3c2c1C(=O)c1ccccc1-3,-26,-214,0,-361,346,88*,23
Clc1ccc(C2Nc3cccc4cccc(c34)N2)c(Cl)c1,11,5,-1,nt,97,74*,7
CCNC(=O)C[C@@H]1CC[C@@H]2[C@H](COc3ccc(NC(=O)c4ccc(F)c(F)c4)cc3C(=O)N2C)O1,nt,nt,0,nt,nt,nt,nt
c1ccc(CN2CCN(c3nc(NCc4ccco4)c4ccccc4n3)CC2)cc1,5,-1,nt,-1,103,67*,30
CCOc1ccc(C(=O)Nc2ccc3nc(N4CCN(CC)CC4)cc(C)c3c2)cc1,11,1,0,17,92,63*,-6
CC(=O)Nc1cccc(C(=O)NNC(=O)c2ccc(NS(=O)(=O)c3cccs3)cc2)c1,1,1,0,nt,131,22,nt
CCOc1cc(NC(=S)NCc2ccccc2)c(OCC)cc1NC(=O)C(C)C,3,-6,0,3,94,10,nt
Nc1nc2ccccc2[nH]1,2,-1,0,16,98,-2,nt
C[C@H](NC(=O)C[C@@H]1C[C@@H]2c3cc(NS(C)(=O)=O)ccc3O[C@@H]2[C@@H](CO)O1)c1ccccc1,nt,nt,0,nt,nt,nt,nt
COc1ccccc1NC(=O)c1ccccc1Oc1ccccc1,-5,-11,0,-3,99,68*,-1
O=C1C=CC(=O)N1N(c1ccccc1)c1ccccc1,2,3,1,-13,99,78*,104*
CO[C@H]1CN(C)C(=O)c2ccc(NC(=O)Nc3cccc(Cl)c3)cc2OC[C@@H](C)NC[C@H]1C,nt,nt,0,nt,nt,nt,nt
COc1cc(NC(=O)CSc2nc(C)c(C)c(C)n2)c(C)cc1[N+](=O)[O-],0,3,0,-19,106,-7,nt
Cc1ccc2c(Cl)cc(Cl)c(OCc3c(C)noc3C)c2n1,0,-6,nt,17,96,59*,-4
NC(=O)CC(NC(=O)Cc1cccc2ccccc12)c1ccc(N2CCC(Cc3ccccc3)CC2)c([N+](=O)[O-])c1 (stereo not given),4,8,0,12,96,60*,-10
CCN1CCN(Cc2ccc(NC(=O)c3cc(NC(=O)C(=O)c4c[nH]c5ccccc45)cc(OC)c3)cc2C(F)(F)F)CC1,3,1,41,5,94,56*!,86*
C[C@H]1COC2=C1C(=O)C(=O)c1c2ccc2c1CCCC2(C)C,4,10,nt,-18,109,-1,nt
